The target in experiment [1] is TCF4/beta-catenin (Homo sapiens) (UniProt P35222+Q9NQB0). The experiment can be described thus: Inhibition of GST-tagged T cell factor4/[…] interaction assessed as reduction in alkaline phosphatase level. The experiment is classed as cell-based.
For a further experiment, the system named is Trypanosoma cruzi. The experiment can be described thus: Antitrypanosomal activity against Trypanosoma cruzi Tulahuen assessed as parasite growth after 10 days by nephelometry. It is filed as functional. To be noted: 240 h.
The test system of the next experiment is PANC-1. Put plainly: Cytotoxicity against human PANC1 cells after 48 hrs by MTT assay. It is filed as functional, cell-based. To be noted: PANC-1, 48 h. Summed up:
(§1)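 Proliferation of human tumour lines obtained from ATCC: A549 lung adenocarcinoma (CCL-185), PANC-1 pancreatic (CRL-1469), AsPC-1 pancreatic (CRL-1682) and DLD-1 colorectal adenocarcinoma. The assay was run by a protocol described earlier.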
In general terms: Tetrazolium dyes change colour on reduction, which living cells bring about.

A further experiment deals with A549. Put plainly: Cytotoxicity against human A549 cells after 48 hrs by MTT assay. To be noted: A549, 48 h. The experiment is classed as functional, cell-based. Summed up: as §1
The subject of a further experiment is ASPC1. Put plainly: Cytotoxicity against human AsPC1 cells after 48 hrs by MTT assay. The experiment is classed as functional, cell-based. To be noted: ASPC1, 48 h. Summed up:
as §1

The next experiment deals with DLD-1. The experiment can be described thus: Cytotoxicity against human DLD1 cells after 48 hrs by MTT assay. The experiment is classed as functional, cell-based. To be noted: DLD-1, 48 h. The method, boiled down: as §1
Experiment [2] in a line: Cytotoxicity against human NCI-ADR-RES cells after 48 hrs by MTT assay. It is filed as functional, cell-based.

The source made the active and inactive calls. The rule behind the calls is not given here. Where only a bound is given, the exact number is not on record here.

Take `C[C@@]12CCC(=O)c3coc(c31)C(=O)c1cc3c(cc12)C(=O)C=CC3=O`: the inhibition entry in experiment [1] is “inactive”.

As to `CC1(C)CCC[C@@]2(C)c3cc4c(cc3CC[C@H]12)C(=O)C=CC4=O` [CYCLOZONARONE], in the experiment on Trypanosoma cruzi, the GI50 – broadly, the concentration that inhibits growth by half – stood at 0.7 µM.

`C[C@]1(C=O)CCC[C@]2(C)c3cc4c(cc3C(=O)C[C@@H]12)C(=O)C=CC4=O`: the half-maximal inhibitory concentration (IC50) (as a rule, the concentration at which inhibition is half-maximal) with PANC-1 is 6.1 µM; in the experiment on A549, more than 14.8 µM; in the experiment with ASPC1, 6.1 µM; with DLD-1, 3.7 µM; in experiment [2], more than 14.8 µM.

For `C[C@]1(CO)CCC[C@]2(C)c3cc4c(cc3C=C[C@@H]12)C(=O)C=CC4=O`, the half-maximal inhibitory concentration (IC50) with PANC-1 was 13.8 µM; in the experiment with A549, more than 15.5 µM; with ASPC1 it was more than 15.5 µM; in the experiment on DLD-1, 9.8 µM; in experiment [2], more than 15.5 µM.

For the origin of these results see ChEMBL document CHEMBL1914386, “Neopetrosiquinones A and B, sesquiterpene benzoquinones isolated from the deep-water sponge Neopetrosia cf. proxima” (Bioorg Med Chem, 2011).
